Active and inactive are the calls of the source.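 The calls were made as follows, unless noted: active = NADPH fluorescence slope more negative than the mean of all samples by about 3 SD, 99.7% confidence; inactive = the rest.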
Columns and labels:
[1] = inhibitors of TNFa-induced NFkB p65 translocation, primary screen, imaging, HUVEC, MLSMR starter and 10KST1 sets (AID 438;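 active = inhibition above 20% together with a positive visual image hit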;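 also: compound added about 3h40 before a 20 min TNFalpha stimulation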;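 as to inhibition: signal is the nuclear over cytoplasmic p65 intensity ratio per well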); settings: HUVEC TNFa-induced p65 nuclear translocation; cell count: measured here: nuclei count (cytotoxicity indicator), at 2.08 µM unless noted; inhibition: at 2 µM, stronger effect = higher value unless noted
[2] = endothelial E-selectin expression blockers – imaging, HUVEC, immunofluorescence, MLSMR starter and 10KST1 sets, primary screen (AID 487;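 active = visually confirmed hit in the image check and inhibition above 20%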;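 as to inhibition: signal is fraction of cell area covered by stained E-selectin grains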;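 as to nuclei count: 100% = median nuclei count of all wells on the same plate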); settings: HUVEC TNFalpha-induced E-selectin immunofluorescence imaging, at 2 µM; inhibition: stronger effect = higher value; nuclei count: measured here: cell number, toxicity
[3] = Primary imaging screen for DUSP6 inhibitors that restore phospho-Erk in transfected HeLa cells, chemical complementation (AID 609;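 active = compounds giving at least 50% inhibition in the cell-based MKP-3 phosphatase rescue imaging test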;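 as to inhibition: phospho-Erk level distribution per well compared with pooled transfected vehicle control wells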); settings: HeLa MKP-3 transfected, phospho-Erk imaging KS statistic, at 10 µM
[4] = molecular target: Dual specificity protein phosphatase 6 (Homo sapiens) (UniProt Q16828); experiment: as above; settings: HeLa MKP-3 transfected, phospho-Erk imaging KS statistic, at 10 µM, stronger effect = higher value
Dual specificity protein phosphatase 6 (Homo sapiens), sequence (Q16828 whole entry, looked up): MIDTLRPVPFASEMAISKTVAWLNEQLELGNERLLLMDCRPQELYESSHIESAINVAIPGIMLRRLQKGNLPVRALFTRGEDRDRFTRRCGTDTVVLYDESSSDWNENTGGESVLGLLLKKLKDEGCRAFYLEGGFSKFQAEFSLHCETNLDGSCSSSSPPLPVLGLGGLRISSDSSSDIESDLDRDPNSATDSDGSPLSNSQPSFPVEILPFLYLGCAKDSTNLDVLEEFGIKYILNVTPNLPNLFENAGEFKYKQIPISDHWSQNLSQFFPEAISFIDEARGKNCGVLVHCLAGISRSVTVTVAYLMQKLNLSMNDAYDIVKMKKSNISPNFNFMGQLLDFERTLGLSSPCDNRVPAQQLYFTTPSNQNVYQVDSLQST

[5] = molecular target: Voltage-gated potassium channel subunit beta-2 (Rattus norvegicus) (UniProt P62483); experiment: inhibitors of rat Kvbeta2 reductase activity – biochemical, NADPH fluorescence, primary screen (AID 622;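 active = fluorescence slope higher than the sample average by over 3 SD, cut at about -0.22 in these data, passing the limit was not always enough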;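 also: slope of raw intensity against log time taken from 70 to 1610 s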); settings: recombinant KvBeta, 4-cyanobenzaldehyde reduction, at 10 µM, stronger effect = higher value
Voltage-gated potassium channel subunit beta-2 (Rattus norvegicus), sequence (P62483 whole entry, looked up): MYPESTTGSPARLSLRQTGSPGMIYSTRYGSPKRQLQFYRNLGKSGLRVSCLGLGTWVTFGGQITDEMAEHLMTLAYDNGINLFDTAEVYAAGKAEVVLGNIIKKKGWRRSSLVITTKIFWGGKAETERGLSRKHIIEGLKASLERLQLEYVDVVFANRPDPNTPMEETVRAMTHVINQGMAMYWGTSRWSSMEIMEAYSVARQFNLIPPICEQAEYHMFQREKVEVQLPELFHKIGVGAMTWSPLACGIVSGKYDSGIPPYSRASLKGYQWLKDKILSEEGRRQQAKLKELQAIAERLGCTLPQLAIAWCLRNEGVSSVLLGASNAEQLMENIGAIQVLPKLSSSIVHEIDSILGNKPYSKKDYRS

[6] = molecular target: Voltage-gated potassium channel subunit beta-2 (Rattus norvegicus) (UniProt P62483); experiment: enhancers of rat Kvbeta2 NADPH turnover – biochemical, NADPH fluorescence, primary screen (AID 623); settings: Recombinant KvBeta, NADPH fluorescence decrease slope, 10 min; at 10 µM; stronger effect = lower value;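 also: fluorescence intensity change per second fitted from 20 to 320 s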
[7] = molecular target: Alpha-2C adrenergic receptor (Homo sapiens) (UniProt P18825); experiment: compounds altering alpha2C-coupled GIRK flux – cell-based, HEK293 alpha2C/GIRK1/2, thallium flux, primary screen (AID 624;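 active = fluorescence slope after compound addition differing from the mean of all screened samples at 99.7% confidence, in either direction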;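 also: slope of fluorescence ratio to pre-addition baseline per second over 15 to 24 s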); settings: thallium flux BTC fluorescence, at 10 µM, actives lie on both sides
Alpha-2C adrenergic receptor (Homo sapiens), sequence (P18825 whole entry, looked up): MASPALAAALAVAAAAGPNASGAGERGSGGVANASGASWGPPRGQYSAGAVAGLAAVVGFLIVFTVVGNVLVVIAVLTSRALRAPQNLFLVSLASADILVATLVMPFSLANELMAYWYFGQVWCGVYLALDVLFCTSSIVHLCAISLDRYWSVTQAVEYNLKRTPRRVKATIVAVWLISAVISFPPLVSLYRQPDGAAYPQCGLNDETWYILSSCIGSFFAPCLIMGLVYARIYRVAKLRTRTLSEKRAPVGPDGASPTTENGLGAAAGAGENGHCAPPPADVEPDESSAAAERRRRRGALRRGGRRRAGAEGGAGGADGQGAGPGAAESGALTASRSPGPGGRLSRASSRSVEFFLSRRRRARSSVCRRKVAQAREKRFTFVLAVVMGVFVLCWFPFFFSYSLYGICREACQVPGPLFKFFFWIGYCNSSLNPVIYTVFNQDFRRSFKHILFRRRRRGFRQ

[8] = inhibitors of larval lipid processing in zebrafish, primary screen, whole organism, PED6 fluorescence, gall bladder and intestine (AID 686;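 active = a full or partial loss of lipid-probe fluorescence in the fish gall bladder, intestine or both, judged by eye; inactive = no fluorescence loss, or compound toxic to the fish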;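 also: larvae 5 to 7 days old with five fish per well; signal comes from phospholipase A2 cleavage of quenched PED6 carried via bile; overnight exposure to compound and PED6 before scoring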); settings: Zebrafish larvae PED6 lipid processing, fluorescence scoring
Summary of the method: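 Doses: 20 µM single dose. Test system: live zebrafish larvae aged 5-7 days, whole organism. Quantity: five larvae per well. Measured by: By-eye fluorescence microscopy. Reagent: ingested quenched lipid PED6 at 100 nM. Read-out: visual per-well fluorescence inhibition score. Times: overnight exposure of larvae to compound plus PED6.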

[9] = loss of swimming-algae plug formation – whole organism, Chlamydomonas reinhardtii, WT vs cilia-less mutant, absorbance, 96-well, primary screen (AID 463189;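 active = inhibition at or above 50% relative to wild type and mutant plate controls; inactive = inhibition below 50%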;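 also: 0% = wild type cc124 cells in DMSO and 100% = ciliumless bld1 mutant cells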); settings: Chlamydomonas reinhardtii gravitaxis, OD600 absorbance, 2 days; at 10 µM; stronger effect = higher value
[10] = measured here: cell density z-score
[11] = measured here: nuclear c-Myc green intensity z-score
[12] = measured here: nuclear pErk red intensity z-score, stronger effect = higher value

Structure (SMILES)	cell count [1]	inhibition [1]	inhibition [2]	nuclei count [2] [%]	z-score [3, 10]	z-score [3, 11]	z-score [3, 12]	inhibition [4]	fluorescence slope [5]	NADPH fluorescence slope [6]	slope [7]	outcome [8]	inhibition [9]	z-score ([3]; measured here: cell density z-score, cells stimulated with TPA for 15 min)	z-score ([3]; measured here: nuclear c-Myc green intensity z-score, cells stimulated with TPA for 15 min)	z-score ([3]; measured here: nuclear pErk red intensity z-score, stronger effect = higher value, cells stimulated with TPA for 15 min)
CCN(CC)CCCNC(=O)c1c(O)c2ccccc2n(Cc2ccccc2)c1=O	520	-4.8% (inactive)	-10.6% (inactive)	98.5	3.05	0.407	-1.44	15.8% (inactive)	-0.425 (inactive)	-6.7e-06 (inactive)	0.00401 (inactive)	inactive	-10.8% (inactive)			
O=c1[nH]c(=O)n(CCc2ccccc2)c(O)c1C=NCCCn1ccnc1	364	-0.9% (inactive)	-29% (inactive)	94.5	-0.281	-0.0547	0.509	-2.59% (inactive)	-0.581 (inactive)	1.1e-06 (inactive)	0.00497 (inactive)	inactive	35.6% (inactive)			
CN1CC=C2C(C#N)=C(N)C(C#N)(C#N)C(c3ccncc3)C2C1 (centres undefined)	568	-17% (inactive)	30.3% (inactive)	179	-0.865	3.38	-0.482	67.6% (inactive)	-0.392 (inactive)	-5.3e-05 (inactive)	0.00203 (inactive)	inactive	11.3% (inactive)			
CCOc1ccccc1-n1c(O)c(C=Nc2c(C)n(C)n(-c3ccccc3)c2=O)c(=O)[nH]c1=O	629	-13.3% (inactive)	-48.3% (inactive)	148	1.53	-0.137	0.143	22.7% (inactive)	-0.432 (inactive)	-4.9e-06 (inactive)	0.00796 (inactive)	inactive	0.366% (inactive)			
O=C(Nc1ccncc1)c1c(O)c2ccccc2n(Cc2ccccc2)c1=O	544	-4.5% [at 2 µM, stronger effect = higher value, 0% TNFa-plus-vehicle, 100% no-TNFa wells] (inactive)	-23.1% (inactive)	145				10.5% [cells stimulated with TPA for 15 min] (inactive)	-0.32 (inactive)	2.5e-05 (inactive)	0.00467 (inactive)	inactive [screened at 20 µM (by protocol)]	30.8% (inactive)	-0.126	-1.62	-0.473
Cc1c(N=Cc2c(O)n(CCc3ccccc3)c(=O)[nH]c2=O)c(=O)n(-c2ccccc2)n1C	613	-20.6% (inactive)	-12.1% (inactive)	104	1.02	-1.15	-0.939	14.4% (inactive)	-0.465 (inactive)	-1.6e-05 (inactive)	0.00632 (inactive)	inactive	41.8% (inactive)			
CCC(=NCCN1CCCCC1)c1c(O)n(C)c(=O)n(C)c1=O	605	0.7% (inactive)	-61.5% (inactive)	154	0.767	-1.21	0.171	7.83% (inactive)	-0.517 (inactive)	-3.9e-05 (inactive)	0.00466 (inactive)	inactive	18% (inactive)			
CCCCOCCCn1c(N)c(C(=O)OC(C)COC)c2nc3ccccc3nc21 (centres undefined)	572	-16.3% (inactive)	-75.8% (inactive)	146	0.315	-0.916	-1.54	11.9% (inactive)	-0.0435 (inactive)	-1e-05 (inactive)	0.00527 (inactive)	inactive	21% (inactive)			
O=C1c2ccccc2C(=O)N1Cc1nc2ccccc2c(=O)n1-c1cccnc1	485	-17.5% (inactive)	13.6% (inactive)	113	-1.74	-0.21	1.85	-4.27% (inactive)	-0.469 (inactive)	-1.2e-05 (inactive)	0.00521 (inactive)	inactive	6.55% (inactive)			
CNCCc1nc(N)n[nH]1	570	-4.9% (inactive)	-160% (inactive)	139	1.42	-0.447	-0.807	27.8% (inactive)	-0.507 (inactive)	-4.4e-05 (inactive)	0.00445 (inactive)	inactive	24% (inactive)			
CC1(C)CC(n2[nH]c(=O)c3c2NC(=O)CSC3c2ccccc2)CCO1 (centres undefined)	532	10.5% (inactive)	-152% (inactive)	128	-0.163	0.684	-0.467	1.75% (inactive)	-0.501 (inactive)	-2.3e-05 (inactive)	0.00596 (inactive)	inactive	-16.8% (inactive)			
CCCCCCn1c(O)c(C=Nc2c(C)n(C)n(-c3ccccc3)c2=O)c(=O)[nH]c1=O	335	-9.2% (inactive)	-82.5% (inactive)	152	-0.0314	0.533	1.54	-7.01% (inactive)	-0.359 (inactive)	-0.000298 (inactive)	0.00815 (inactive)	inactive	5.18% (inactive)			
CC(=O)OC1(c2ccc(C)cc2)CN2CCC1c1ccccc12 (centres undefined)	554	-10% (inactive)	-198% (inactive)	145	0.866	0.595	0.108	25.8% (inactive)	-0.502 (inactive)	-6.1e-05 (inactive)	0.00515 (inactive)	inactive	18.7% (inactive)			
CCCCOCCCn1c(N)c(C(=O)OCCOC)c2nc3ccccc3nc21	525	-11.4% (inactive)	-48% (inactive)	152	-0.11	-0.345	0.203	15.5% (inactive)	-0.052 (inactive)	-3.5e-06 (inactive)	0.00403 (inactive)	inactive	29.3% (inactive)			
CCCCCCn1c(O)c(C(C)=NC)c(=O)[nH]c1=O	556	-6.2% (inactive)	-77.6% (inactive)	162	0.993	-1.06	1.3	-0.608% (inactive)	-0.503 (inactive)	-6.1e-05 (inactive)	0.00581 (inactive)	inactive	-6.02% (inactive)			
CCCCSP1(=S)NCCCN1	430	-6.2% (inactive)	-45.8% (inactive)	139	1.38	-0.994	0.0968	22.7% (inactive)	-0.484 (inactive)	-0.000231 (inactive)	0.00525 (inactive)	inactive	32.8% (inactive)			
O=C1NCCN2CCCC12 (centres undefined)	549	-10.8% (inactive)	-50.9% (inactive)	158	-1.06	-1.18	1.73	-0.608% (inactive)	-0.497 (inactive)	-0.000122 (inactive)	0.00514 (inactive)	inactive	13.6% (inactive)			
CC1CCC(C(C)C)C(OP(N)(=O)c2ccccc2)C1 (centres undefined)	413	-4.7% (inactive)	-225% (inactive)	189	1.77	-0.238	0.0184	36.1% (inactive)	-0.406 (inactive)	-7.4e-05 (inactive)	0.00486 (inactive)	inactive	1.67% (inactive)			

From PubChem BioAssay
